Rows were chosen to be rich in hits. Some 1% of all compounds tested hit in one or more screens of this group.
b-catenin transl = beta-catenin nuclear translocation modulation | actives 0.3% (n = 190,000) | HeLa beta-catenin nuclear translocation, immunofluorescence imaging | nuclear translocation activity, % at 5 µM;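 active = nuclear translocation activity above 50% at 5 µM, with a well cell count of 50 or more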;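 also: per-cell ratio of nuclear to cytoplasmic median beta-catenin stain intensity; plate controls were DMSO negative control for no effect and GSK-3 inhibitor IX positive control for full effect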
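Test system: human HeLa cells, native beta-catenin. Compound dosing: 5 µM primary single dose, 0.1% DMSO, 0.02–20 µM confirmation series. Incubation: compound exposure 24 h at 37°C. Detection: beta-catenin immunostaining with DAPI counterstain, 20x imaging, 6 fields/well. Read-out basis: Nuclear/cytoplasmic beta-catenin signal ratio, % activation.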
NOD2 RIPK2 PPI = blocks binding of human NOD2 to RIPK2; O43353; CHO BLA complementation NOD2-RIPK2, CCF4 ratio; inhibition, % at 4.98 µM; actives 0.38% (n = 360,000); in the data active = inhibition above about 21%;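 also: 0% = vehicle only and 100% = reference blocker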
MT stabilizer = stabilizes microtubules in HeLa cells; HeLa tubulin immunostaining HCS, 24 h; share of cells brighter than vehicle mean+2SD; AID 2205; % tubulin-high responders, % at 10 µM; actives 0.83% (n = 200,000);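 active = plate Z-score above 3 for both tubulin-high and condensed-nucleus cell shares, with cell loss under 80%, at 10 µM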;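 also: anti alpha tubulin signal scored within the nucleus-defined area of each cell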
Hsp70 activator = switches on Hsp70 transcription. activation, % at 10 µM. actives 0.04% (n = 200,000). HeLa Hsp70 promoter luciferase reporter, luminescence; scaled: vehicle 0, proteasome-inhibitor control 100%. AID 1203;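 active = activation above the mean across all tested compounds plus 3 SD, cutoff set per campaign, cut at about 5.5% in these data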;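 also: 100% = MG132 at 30 µM as the positive control and 0% = DMSO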
TLR9-MyD88 block = blocks human TLR9 binding to MyD88. Q9NR96+Q99836. actives 0.21% (n = 340,000). inhibition, % at 4.98 µM. CHO BLA complementation TLR9-MyD88, CCF4 FRET ratio;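 active = inhibition above the mean over all tested compounds plus 3 SD, cut at about 21% in these data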;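 also: 0% = DMSO only wells and 100% = clavulanate BLA inhibitor control wells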
TLR4-MyD88 BLA = inhibitors of human TLR4-MyD88 binding; HeLa CL3-4 TLR4/MyD88 BLA complementation, FRET ratio; O00206+Q99836; actives 0.18% (n = 200,000); inhibition, % at 8.4 µM; AID 861; in the data active = inhibition above about 25%;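 also: 0% = vehicle and 100% = reference inhibitor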
TLR9-MyD88 cf = TLR9-MyD88 interaction inhibition, confirmation | shares compounds with TLR9-MyD88 block | CHO TLR9/MyD88 BLA complementation, CCF4 FRET ratio | inhibition, % at 4.98 µM | actives 51% (n = 680);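 active = mean inhibition across three repeats above about 21% taken from the earlier screen, limit read from the data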;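 also: blue over green emission ratio reports constitutive TLR9 MyD88 association via BLA complementation; 0% = DMSO vehicle wells and 100% = clavulanate BLA inhibitor wells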
BLA counter = counter-screen for TLR9-MyD88 inhibitors: non-selective beta-lactamase inhibitors; actives 7% (n = 680); shares compounds with TLR9-MyD88 block; inhibition, % at 4.98 µM; CHO-BLA cells, CCF4 FRET ratio, BLA reporter; AID 540251;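 active = mean inhibition above a 50% cutoff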;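 also: counterscreen of TLR9-MyD88 hits on CMV-driven BLA in CHO-K1 cells; 0% = DMSO alone and 100% = clavulanate blocking BLA; higher means less blue over green ratio so more BLA blockade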
TLR9 CHO tox = CHO cell toxicity counter-screen for TLR9-MyD88 inhibitors; TLR9-MyD88 CHO cells cytotoxicity, luminescence; shares compounds with TLR9-MyD88 block; inhibition, % at 4.98 µM; AID 588336; actives 39% (n = 680); in the data active = inhibition above about 11%
* = called active by the depositor.

How did CCn1nc(-c2ccccc2)c2nc3ccccc3nc21 do in these assays?
b-catenin transl: -1; NOD2 RIPK2 PPI: 10; MT stabilizer: 2; Hsp70 activator: 0; TLR9-MyD88 block: 25*; TLR4-MyD88 BLA: 25; TLR9-MyD88 cf: 35*; BLA counter: 34; TLR9 CHO tox: 4

How did O=c1c(O)c(-c2ccccc2)oc2ccccc12 do in these assays?
NOD2 RIPK2 PPI: 13; TLR9-MyD88 block: 9

What do the screens show for `CCN(C(=O)COC(=O)c1cccc(S(=O)(=O)NCc2ccccc2)c1)c1ccccc1`?
NOD2 RIPK2 PPI: 19; TLR9-MyD88 block: 22*; TLR9-MyD88 cf: 5; BLA counter: 9; TLR9 CHO tox: 3

Results for COc1ccc(C(=O)c2oc3ccccc3c2NC(C)=O)cc1 ?
b-catenin transl: 2; NOD2 RIPK2 PPI: -8; MT stabilizer: 2; Hsp70 activator: 0; TLR9-MyD88 block: 9; TLR4-MyD88 BLA: 4

How did COCCOC(=O)c1[nH]c2c(c1C)C(=O)CC(c1cc(OC)ccc1OC)C2 (stereo unspecified) do in these assays?
b-catenin transl: 1; NOD2 RIPK2 PPI: -3; MT stabilizer: 4; Hsp70 activator: 0; TLR9-MyD88 block: 8; TLR4-MyD88 BLA: -4

How did O=C(O)c1cc(-c2ccc(Cl)cc2)n(-c2cccc(Cl)c2)n1 do in these assays?
NOD2 RIPK2 PPI: -14; TLR9-MyD88 block: -5

What do the screens show for `O=S(=O)(c1ccccc1)c1nc(Nc2cccc(O)c2)sc1Cl`?
b-catenin transl: -4; NOD2 RIPK2 PPI: 7; MT stabilizer: 4; Hsp70 activator: 0; TLR9-MyD88 block: 21*; TLR4-MyD88 BLA: -8; TLR9-MyD88 cf: -1; BLA counter: -3; TLR9 CHO tox: -1

What do the screens show for `O=C1CCCCCC1C1(O)C(=O)Nc2ccccc21` (stereo unspecified)?
b-catenin transl: 0; NOD2 RIPK2 PPI: -3; MT stabilizer: 3; Hsp70 activator: 0; TLR9-MyD88 block: 32*; TLR4-MyD88 BLA: 13; TLR9-MyD88 cf: 1; BLA counter: 0; TLR9 CHO tox: 1

How did COc1ccccc1C(=O)Nc1onc(C)c1C#N do in these assays?
b-catenin transl: 0; NOD2 RIPK2 PPI: -6; MT stabilizer: 2; Hsp70 activator: 0; TLR9-MyD88 block: 22*; TLR4-MyD88 BLA: 7; TLR9-MyD88 cf: -1; BLA counter: -2; TLR9 CHO tox: -2

What do the screens show for `Cc1ccc(NC(=O)/C(CN(C)C)=N\O)cc1`?
b-catenin transl: 2; NOD2 RIPK2 PPI: 13; MT stabilizer: 3; Hsp70 activator: 0; TLR9-MyD88 block: 24*; TLR4-MyD88 BLA: 17; TLR9-MyD88 cf: 6; BLA counter: 8; TLR9 CHO tox: 0

Results for COc1ccc(OC)c2c1C(=O)c1ccccc1C2=O ?
b-catenin transl: 1; MT stabilizer: 2; Hsp70 activator: 0; TLR4-MyD88 BLA: 16

Results for Cc1ccccc1Nc1nc(N)[nH]c(=O)c1N=O ?
NOD2 RIPK2 PPI: -6

How did Cc1cc(C)c(S(=O)(=O)c2ccc(Cl)cc2)c(Cl)n1 do in these assays?
b-catenin transl: 2; NOD2 RIPK2 PPI: -16; MT stabilizer: 3; Hsp70 activator: 0; TLR9-MyD88 block: 7; TLR4-MyD88 BLA: 1

How did COc1cccc(C(O)c2nc(-c3ccc4ccccc4c3)cs2)c1 (stereo unspecified) do in these assays?
NOD2 RIPK2 PPI: -4

How did O=C1C(Cl)=C(NCC2CCCO2)C(=O)N1c1cccc(Cl)c1Cl (stereo unspecified) do in these assays?
b-catenin transl: 0; NOD2 RIPK2 PPI: 4; MT stabilizer: 3; Hsp70 activator: 0; TLR9-MyD88 block: 0; TLR4-MyD88 BLA: 5

What do the screens show for `CCN1C(=O)[C@@H]2Cc3c([nH]c4ccccc34)C(c3ccc(OC)cc3)N2C1=S` (stereo partly specified)?
NOD2 RIPK2 PPI: 2; TLR9-MyD88 block: -3

Results for O=C(CSc1nc2ccccc2s1)N/N=C/c1ccc(C(=O)O)cc1 ?
b-catenin transl: -5; NOD2 RIPK2 PPI: -2; MT stabilizer: 1; Hsp70 activator: 0; TLR9-MyD88 block: -1; TLR4-MyD88 BLA: -4

What do the screens show for `CCOC(=O)Cc1csc(/N=C/c2c(O)n(-c3ccccc3C(F)(F)F)c(=O)c3ccccc23)n1`?
b-catenin transl: -4; NOD2 RIPK2 PPI: 9; MT stabilizer: 3; Hsp70 activator: 0; TLR9-MyD88 block: 22*; TLR4-MyD88 BLA: 18; TLR9-MyD88 cf: 8; BLA counter: 9; TLR9 CHO tox: 10

What do the screens show for `O=C1Cc2ccccc2C(=O)N1Cc1cccc(Cl)c1`?
NOD2 RIPK2 PPI: -10; TLR9-MyD88 block: 7

How did Cc1ccc(Cn2c(O)c(N=O)c3ccccc32)cc1 do in these assays?
b-catenin transl: 0; NOD2 RIPK2 PPI: 13; MT stabilizer: 3; Hsp70 activator: 0; TLR9-MyD88 block: 24*; TLR4-MyD88 BLA: 9; TLR9-MyD88 cf: 1; BLA counter: 3; TLR9 CHO tox: 5

What do the screens show for `O=[N+]([O-])c1c(NCCO)cc(N2CCCCCC2)c2nonc12`?
NOD2 RIPK2 PPI: -7; TLR9-MyD88 block: -2

What do the screens show for `Nc1nnnn1/N=C/c1cc(Cl)cc(Cl)c1O`?
NOD2 RIPK2 PPI: 6; TLR9-MyD88 block: 23*; TLR9-MyD88 cf: 24*; BLA counter: 28; TLR9 CHO tox: -4

What do the screens show for `N#CC1=C(N)Oc2cc(N)ccc2C1c1ccc(Cl)cc1` (stereo unspecified)?
NOD2 RIPK2 PPI: 7; TLR9-MyD88 block: 7

How did C[C@H]1CN(S(=O)C(C)(C)C)[C@H](CCO)/C1=C\CCO (stereo partly specified) do in these assays?
NOD2 RIPK2 PPI: -9; TLR9-MyD88 block: -8

How did CCOC(=O)c1ccc(NC(=O)[C@@H]2CCC(=O)N2C2OC(=O)c3c2ccc(OC)c3OC)cc1 (stereo partly specified) do in these assays?
NOD2 RIPK2 PPI: -6

Results for COc1ccc(C(=O)c2sc3nc(-c4ccc(OC)cc4)ccc3c2N)cc1 ?
b-catenin transl: -1; NOD2 RIPK2 PPI: 4; MT stabilizer: 2; Hsp70 activator: 0; TLR9-MyD88 block: 21*; TLR4-MyD88 BLA: -2; TLR9-MyD88 cf: 45*; BLA counter: 45; TLR9 CHO tox: 0
